Here are results for 27 variants from the RNAGym collection of RNA variant scans (doi:10.1101/gad.245936.114).

First the molecules themselves.
B1: tRNA (parent)
chain: CUCUCGGUAGCCAAGUUGGUUUAAGGCGCAAGACUUUAAUUUAUCACUACGAAAUCUUGAGAUCGGGCGUUCGACUCGCCCCCGGGAGAUUUUUUCCUCGAGCAA

Fewer inactive variants are shown than the library holds. Bounds are passed on as bounds.

Variants of B1 are the subject of the data set. Kind of data set: nonsense suppression (GFP-seq) (ratio to wild type); higher = more function; SUP4oc tRNA, yeast GFP reporter sort-seq. An outline of the steps: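 Nonsense suppression (GFPSEQ) is the median GFP/RFP ratio of each sorting bin, weighted by the variant's estimated share of cells in that bin and expressed relative to the unmutated parent tRNA. Yeast strains carried genome-integrated variants of an ochre-suppressor tRNA from a library with ~3% random mutations, plus a galactose-driven GFP ochre reporter and RFP, and were grown in raffinose/galactose medium containing 80 mg/L adenine. Cells were sorted into GFP/RFP bins, each bin was Illumina-sequenced (phred ≥30), and variants were kept only with ≥100 reads and ≥30 cells.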
Turning to CCCUCGGUAGCCAAGUUGGUUUGAGGCGCAAGACUUUAAUUUAUCACUACGAAAUCUUGAGAUCGGGCGUUCGACUCGCCCCCGGGAGAUUUUUUCCUCGAGCAA [U2C A23G], the nonsense suppression was 0.0274.

CCCUCGGUAGCCAAGUUGGUCUAAGGCGCAAGACUUUAAUUUAUCACUACGAAAUCGUGAGAUCGGGCGUUCGACUCGCCCCCGGGAGAUUUUUUCCUCGAGCAA [U2C U21C U57G]: the nonsense suppression is at most 0.026.

As for CCCUCGGUAGCCAAGUUGGUUUAAGGCGCAAGACUUUAAUUUAUCACUACGAAAUCUUGAGAUCGGGCGUUCGACUCGCCCCCGGGAAAUUUUUUCCUCGAGCAA [U2C G88A], the nonsense suppression was at most 0.026.

On to CCCUCGGUAGCCAAGUUGGUUUAAGGCGCAAGACUUUAAUUUAUCACUACGAAAUCUUGCGAUCGGGCGUUCGAUUCGCCCCCGGGAGAUUUUUUCCUCGAGCAA [U2C A60C C75U], for which the nonsense suppression was at most 0.026.

In the case of CCCUCGGUAGCCAAGUUGGUUUAAGGCGCAAGACUUUAAUUUAUCACUACGAAAUCUUGCGAUCGGGCGUUCGACUCGCCCCCGGGAGAUUUUUUCCUCGAGCAA [U2C A60C], the nonsense suppression amounted to 0.0359.

Turning to CCCUCGGUAGCCAAGUUGGUUUAAGGCGCAAGACUUUAAUUUAUCACUACGAAAUCUUGUGAUCGGGCGUUCGACUCGCCCCCGGGAGAUUUUUUCCUCGAGCAA [U2C A60U], the nonsense suppression stood at 0.194.

In the case of CCCUCGGUAGCCAAGUUGGUUUAAGGCGCAAGACUUUAAUUUAUCACUACGAAAACUUGAGAUCGGGCGUUCGACUCGCCCCCGGGAGAUUUUUUCCUCGAGCAA [U2C U55A], the nonsense suppression is at most 0.026.

For the variant CCCUCGGUAGCCAAGUUGGCUUAAGGCGCAAGACUUUAAUUUAUCACUACGAAAUCUUGAGAUCGGGCGUUCGACUCGCCCCCGGGAGAUUUUUUCCUCGAGCAA [U2C U20C], the nonsense suppression was 0.0975.

In the case of CCCUCGGUAGCCAAGUUGGUUUAAGGCGCUGGACUUUAAUUUAUCACUACGAAAUCUUGAGGUCGGACGUUCGACUCGCCCCCGGCAGAUUUUUUCCUCGAGCAA [U2C A30U A31G A62G G67A G86C], the nonsense suppression was at most 0.026.

Regarding CCCUCGGUAGCCAAGUUGGUUUAAGGCGCAAGACUUUAAUUUAUCACUACGAAAUCUUGAGAUCGGGCGUUCGACUCACCCCCGGGAGAUUUUUUCCUCGAGCAA [U2C G78A], the nonsense suppression worked out at 0.0386.

Take CCCUCGGUAGCGAAGUUGGUUUAAGGCGCAAGACUUUAAUUUAUCACUACGAAAUCUUGAGAUCGGGCGUUCGACUCGCCCCCGGGAGAUUUUUUCCUCGAGCAA [U2C C12G]: the nonsense suppression is at most 0.026.

As to CCCUCGGUAGCCAAGUUGGUUUAAGGCGCAAGACUUUAAUUUAUCACUACGAAAUCUUGACAUCGGGCGUUCGACUCGCCCCCGGGAGAUUUUUUCCUCGAGCAA [U2C G61C], the nonsense suppression turned out to be 0.0279.

As to CCCUCGGUAGCCAAGUUGGUUUAAGGCGCAAGACUUUAAUUUAUCACUACGAAAUCUUGAUAUCGGGCGUUCGACUCGCCCCCGGGAGAUUUUUUCCUCGAGCAA [U2C G61U], the nonsense suppression came to 0.122.

Consider CCCUCGGUAGCCAAGUUGGUUUAAGGCGCAAGACUUUAAUUUAUCACUACGAAACCUGGAGAUCGGGCGUUCGACUCGCCCCCGGGAGAUUUUUUCCUCGAGCAA [U2C U55C U58G], for which the nonsense suppression was at most 0.026.

On to CCCUCGGUAGCCAUGUUGGUUUAAGGCGCAAGACUUUAAUUUAUCACUACGAAAUCCUGAGAUCGGGCGUUCGACUCGCCCCCGGGAGAUUUUUUCCUCGAGCAA [U2C A14U U57C], for which the nonsense suppression is at most 0.026.

CCCUCUGUAGCCAAGUUGGUUUAAGGCGUAAGACUUUAAUUUAUCACUACGAAAUCUUGAGAUCGGGCGUUCGACUCGCCCCCGGGAGAUUUUUUCCUCGAGCAA [U2C G6U C29U]: the nonsense suppression was at most 0.026.

For the variant CCCUCGGUAGCCAAGUUGGCUUAUGGCGCAAGACUUUAAUUUAUCACUACGAAAUCUUGAGAUCGGGCGUUCGACUCGCCCCCGGGAGAUUUUUUCCUCGAGCAA [U2C U20C A24U], the nonsense suppression is at most 0.026.

With CCCUCGGUAGCCAAGUUGGUUUAAGGCGCAAGACUUUAAUUUAUCACUACGAAAUCUUGAGAGCGGGCGUUCAACUCGCCCCCGGGAGAUUUUUUCCUCGAGCAA [U2C U63G G73A], the nonsense suppression was at most 0.026.

For the variant CCCUCGGUAGCCAAGUUGGUUUACGGCGCAAGACUUUAAUUUAUCACUACGAAAUCUUGAGAUCGGGCGUUCGACUCGCCCCCGGGAGAUUUUUUCCUCGAGCAA [U2C A24C], the nonsense suppression was found to be 0.0326.

Consider CCCUCGGUAGCCAAGUUGGUUUAAGGCUCAAGACUUUAAUUUAUCACUACGAAAUCUUGAGAUCGGGCGUUCGACUCGCCCCCGGGAGAUUUUUUCCUCGAGCAA [U2C G28U], for which the nonsense suppression is at most 0.026.

With CCCUCGGUAGCCUAGUUGGUUUAAGGCGCAAGACUUUAAUUUAUCACUACGAAAUCUUGAGAUCGGGCGUUCGACUCGCCCCCGGGAGAUUUUUUCCUCGAGCAA [U2C A13U], the nonsense suppression came to 0.0357.

Consider CCUUCGGUAGCUAAAUUGGUUUAAGGCGCAAGACUUUAAUUUAUCACUACGAAAUCUUGAGAUCGGGCGUUCGACUCGCCCCCGGGAGAUUUUUUCCUCGAGCAA [U2C C3U C12U G15A], for which the nonsense suppression is at most 0.026.

With CCCUCGGUAGCCAAGUUGGUUUAAGGCGCAAGACUUUAAUUUAUCACUACGAAAUAUUGAGAUCGGGCGUUCGACUCGCCCCCGGGAGAUUUUUUCCUCGAGCAA [U2C C56A], the nonsense suppression is at most 0.026.

On to CCCUCGGUAGCCAAGUUGGUUUAAGGCGCAAGACUUUAAUUUAUCACUACGAAAUGUUGAGAUCGGGCGUUCGACUCGCCCCCGGGAGAUUUUUUCCUCGAGCAA [U2C C56G], for which the nonsense suppression was at most 0.026.

As to CCCUCGGUAGCCAAGUUGGUUUAAGGCGCAAGACUUUAAUUUAUCACUACGAAAUUUUGAGAUCGGGCGUUCGACUCGCCCCCGGGAGAUUUUUUCCUCGAGCAA [U2C C56U], the nonsense suppression was at most 0.026.

CCCGCGGUAGCCAAGUUGGUUUAAGGCGCAAGACUUUAAUUUAUCACUACGAAAUCUUGAGAUCGGGCGUUCGACUCGCCCCCGGGAGAUUUUUUCCUCGAGCAA [U2C U4G]: the nonsense suppression is 0.0326.

Turning to CCCCCGGUAGCCAAGUUGGUUUAAGGCGCAAGACUUUAAUUUAUCACUACGAAAUCUUGAGAUCGGGCGUUCGACUCGCCCCCGGGAGAUUUUUUCCUCGAGCAA [U2C U4C], the nonsense suppression stood at 1.01.
